The source of these data is ChEMBL document CHEMBL5385967, “Nitrogen-containing andrographolide derivatives with multidrug resistance reversal effects in cancer cells” (RSC Med Chem, 2024).

The target of data set [1] is T1, ATP-dependent translocase ABCB1 (Homo sapiens, UniProt P08183). Briefly: Modulation of human P-gp transfected in mouse L5178Y cells assessed as change in Rhodamine-123 efflux by measuring fluorescence activity ratio at 2 uM pretreated for 10 mins followed by Rhodamine-123 challenge for 20 mins by flow cytometry relative to parental mouse L5178Y cells. The format is cell-based. The conditions noted are these: 0.5 h, time 30 min. Summed up: (§1)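 PAR and MDR cells at 2 × 10^6 cells/mL in serum-free McCoy's 5A. Compound given 10 min at room temperature, then rhodamine-123 (5.2 μM final) for 20 min at 37 °C. Washed twice, resuspended in PBS, mean FL-1 read by flow cytometry. FAR = (MDR treated/untreated)/(PAR treated/untreated). Verapamil 20 μM positive control, DMSO 2% solvent control.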

The test system of data set [2] is L5178Y. Put plainly: Reversal of multidrug resistance in multidrug resistant mouse L5178Y cells transfected with human ABCB1 assessed as reduction in cell viability incubated for 72 hrs by MTT assay. The class given is functional, cell-based. Summed up:
(§2)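 Parental L5178Y or human ABCB1-transfected L5178Y MDR subline kept under 60 ng mL−1 colchicine selection; McCoy's 5A, 10% heat-inactivated horse serum, 37 °C. 6 × 10^3 cells/well exposed to 2-fold serial dilutions from 100 μM for 72 h. MTT 4 h, SDS overnight, OD 540/630 nm. Triplicate; IC50 from curve fitting, mean ± SD.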

Data set [3] concerns L5178Y. Put plainly: Antiproliferative activity against mouse L5178Y cells assessed as reduction in cell viability incubated for 72 hrs by MTT assay. The format is functional, cell-based. Summed up: as §2
The test system of data set [4] is L5178Y. Briefly: Synergistic antiproliferative activity against multidrug resistant mouse L5178Y cells transfected with human ABCB1 assessed as combination index incubated for 72 hrs in presence of doxorubicin by MTT assay. The class given is functional. The essentials: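 Checkerboard in MDR cells, 6 × 10^3 cells/well. Doxorubicin in serial dilutions from 8.6 μM, crossed with modifier dilutions whose start level was set from its IC50. 72 h at 37 °C under CO2, growth read by MTT. Curves fitted by the median-effect equation; CI reported at 50% inhibition, mean ± SD.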

In data set [5] the target is T1, ATP-dependent translocase ABCB1. Briefly: Modulation of human P-gp transfected in mouse L5178Y cells assessed as change in Rhodamine-123 efflux by measuring fluorescence activity ratio at 0.2 uM pretreated for 10 mins followed by Rhodamine-123 challenge for 20 mins by flow cytometry relative to parental mouse L5178Y cells. The class given is cell-based. The note with it: 0.5 h, time 30 min. Summed up: as §1

A short description of data set [6]: Resistance ratio of IC50 for antiproliferative activity against multidrug resistant mouse L5178Y cells transfected with human ABCB1 to IC50 for antiproliferative activity against mouse L5178Y cells. The format is functional. Summed up: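 RR = IC50(MDR)/IC50(PAR), IC50s from the 72 h MTT assay: 2-fold dilutions from 100 μM, 6 × 10^3 cells/well, triplicate. Collateral sensitivity taken as RR < 0.5; RR < 1 counted as selectivity toward resistant cells.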

A value given as a limit tells only on which side of the number the result lay.

T1 sequence (P08183 whole entry): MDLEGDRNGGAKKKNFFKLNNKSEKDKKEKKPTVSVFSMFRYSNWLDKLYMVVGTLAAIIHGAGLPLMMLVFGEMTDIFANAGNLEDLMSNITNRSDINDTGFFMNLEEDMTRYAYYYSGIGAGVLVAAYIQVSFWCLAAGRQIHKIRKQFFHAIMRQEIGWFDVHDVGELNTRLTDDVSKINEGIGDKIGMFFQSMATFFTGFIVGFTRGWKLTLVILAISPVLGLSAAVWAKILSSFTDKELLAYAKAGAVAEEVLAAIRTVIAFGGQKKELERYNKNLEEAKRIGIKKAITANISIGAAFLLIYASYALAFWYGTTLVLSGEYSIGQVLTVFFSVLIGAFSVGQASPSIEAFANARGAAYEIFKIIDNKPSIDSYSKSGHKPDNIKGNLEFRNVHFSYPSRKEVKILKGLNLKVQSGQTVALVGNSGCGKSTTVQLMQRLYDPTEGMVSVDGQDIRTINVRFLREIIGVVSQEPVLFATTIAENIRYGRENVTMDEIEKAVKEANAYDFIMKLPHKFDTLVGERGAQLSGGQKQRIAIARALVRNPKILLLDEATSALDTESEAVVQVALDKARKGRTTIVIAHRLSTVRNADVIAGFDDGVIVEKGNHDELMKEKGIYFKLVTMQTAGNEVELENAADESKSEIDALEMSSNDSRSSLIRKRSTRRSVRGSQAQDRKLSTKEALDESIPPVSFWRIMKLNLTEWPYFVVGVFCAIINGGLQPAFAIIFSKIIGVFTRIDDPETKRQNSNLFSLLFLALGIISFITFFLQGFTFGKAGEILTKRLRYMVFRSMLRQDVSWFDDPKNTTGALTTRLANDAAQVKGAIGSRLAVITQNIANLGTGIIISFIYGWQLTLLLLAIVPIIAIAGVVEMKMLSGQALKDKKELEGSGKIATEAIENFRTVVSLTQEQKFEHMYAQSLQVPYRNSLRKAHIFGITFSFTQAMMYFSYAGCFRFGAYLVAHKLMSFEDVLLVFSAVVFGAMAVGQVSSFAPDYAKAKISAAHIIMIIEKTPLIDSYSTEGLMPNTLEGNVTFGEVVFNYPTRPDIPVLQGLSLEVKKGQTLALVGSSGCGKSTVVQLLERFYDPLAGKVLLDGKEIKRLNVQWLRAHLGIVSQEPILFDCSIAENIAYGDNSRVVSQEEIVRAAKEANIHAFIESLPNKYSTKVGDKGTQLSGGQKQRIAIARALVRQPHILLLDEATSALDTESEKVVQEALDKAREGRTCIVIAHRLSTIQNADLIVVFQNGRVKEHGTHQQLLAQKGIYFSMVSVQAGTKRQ

`C=C1CC[C@@H]2[C@](C)(COC(C)=O)[C@H](OC(C)=O)CC[C@@]2(C)[C@@H]1C[C@H](NNC(=O)c1ccc(C(F)(F)F)cc1)C1=CCOC1=O`: the Ratio was determined as 2.27 in data set [1], 0.37 in data set [5] and 1.75 in data set [6]. For the same compound, the IC50 turned out to be 11.8 µM in the data set with L5178Y [2] and 6.74 µM in the data set with L5178Y [3]. Also, the CI with L5178Y [4] was less than 1.

`C=C1CC[C@@H]2[C@](C)(COC(C)=O)[C@H](OC(C)=O)CC[C@@]2(C)[C@@H]1C[C@H](NNc1ccc(Br)cn1)C1=CCOC1=O`: the values for the Ratio in data set [1], in data set [5] and in data set [6] were 16.12, 2.34 and 0.58, respectively. In addition, the IC50 in the data set with L5178Y [2] amounted to 12 µM; in the data set with L5178Y [3] it was 20.6 µM. In addition, the CI in the data set with L5178Y [4] came to 0.21.

Turning to `C=C1CC[C@@H]2[C@](C)(COC(C)=O)[C@H](OC(C)=O)CC[C@@]2(C)[C@@H]1C[C@H](NNC(=O)c1ccco1)C1=CCOC1=O`, the Ratio is 4.28 in data set [1], 2.32 in data set [5] and 1.38 in data set [6]. For the same compound, the figures for the IC50 in the data set on L5178Y [2] and with L5178Y [3] were 15.3 µM and 11.1 µM, respectively. For the same compound, in the data set with L5178Y [4], the CI is recorded as less than 1.
